# Results reported in publication PMC4324418 (ACS Chemical Neuroscience, 2014).
# pKi: −log10 of the molar value.
# How the values were obtained:
# human M4 = target: T1, human M4 (Homo sapiens, UniProt P08173); type: cell-based; details: maximum response as % of the Emax of ACh
# T1 sequence (P08173 1-479): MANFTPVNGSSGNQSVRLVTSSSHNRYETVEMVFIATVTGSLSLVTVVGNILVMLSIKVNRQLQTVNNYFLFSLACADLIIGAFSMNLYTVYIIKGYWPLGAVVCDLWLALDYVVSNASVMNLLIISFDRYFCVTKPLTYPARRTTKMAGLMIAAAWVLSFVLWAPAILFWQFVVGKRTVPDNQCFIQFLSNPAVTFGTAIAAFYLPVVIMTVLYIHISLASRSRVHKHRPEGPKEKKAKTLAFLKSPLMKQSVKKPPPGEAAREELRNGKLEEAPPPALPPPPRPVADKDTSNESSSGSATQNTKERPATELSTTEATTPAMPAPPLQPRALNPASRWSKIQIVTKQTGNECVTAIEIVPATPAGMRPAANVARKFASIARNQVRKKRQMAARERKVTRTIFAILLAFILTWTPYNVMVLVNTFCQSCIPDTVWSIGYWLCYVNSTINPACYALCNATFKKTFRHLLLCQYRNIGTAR
# human M2 receptor = experiment: Calcium mobilization, selectivity; type: cell-based
# How it was run: (§1)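 Cells were seeded at 15000/well in DMEM with 10% dialyzed FBS, 20 mM HEPES and 1 mM pyruvate, then cultured overnight at 37 °C/5% CO2. M2 and M4 lines were cotransfected with Gqi5. Cells were loaded with 1 μM Fluo-4AM (HBSS, 20 mM HEPES, 2.5 mM probenecid, pH 7.4) for 50 min at 37 °C. ACh was added 140 s after test compound. Calcium signal was expressed as % of the 10 μM ACh maximum.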
# [1] = Amphetamine-induced hyperlocomotion in rats; type: in vivo; details: Sprague-Dawley, rat, brain, po
# rats = experiment: Amphetamine-induced hyperlocomotion in rats; type: in vivo; details: rat, amphetamine 0.75 mg/kg SC
# [2] = Biotransformation in cryopreserved rat hepatocytes; type: in vitro ADME; details: male, Sprague–Dawley rat (data not shown)
# rat M4 receptor = target: T2, rat M4 receptor (Rattus norvegicus, UniProt P08485); experiment: Progressive fold-shift of ACh concentration-response curve; type: cell-based; details: operational model of allosterism
# T2 sequence (P08485 1-478): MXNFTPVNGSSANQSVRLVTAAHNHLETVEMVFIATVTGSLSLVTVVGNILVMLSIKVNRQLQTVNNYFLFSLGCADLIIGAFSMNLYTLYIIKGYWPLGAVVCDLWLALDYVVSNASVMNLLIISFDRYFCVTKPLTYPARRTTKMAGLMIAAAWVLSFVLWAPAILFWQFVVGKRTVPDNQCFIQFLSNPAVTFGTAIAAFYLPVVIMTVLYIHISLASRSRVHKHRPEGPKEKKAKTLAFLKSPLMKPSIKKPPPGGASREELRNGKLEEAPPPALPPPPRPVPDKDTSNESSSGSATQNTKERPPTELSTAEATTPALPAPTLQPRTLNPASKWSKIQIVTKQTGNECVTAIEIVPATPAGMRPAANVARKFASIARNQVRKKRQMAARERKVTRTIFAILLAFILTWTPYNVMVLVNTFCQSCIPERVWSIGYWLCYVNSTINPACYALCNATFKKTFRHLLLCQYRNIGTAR
# rat M1 receptor = experiment: Calcium mobilization, selectivity; type: cell-based
# How it was run: as §1
# human M3 receptor = experiment: Calcium mobilization, selectivity; type: cell-based
# How it was run: as §1
# wild-type mice [3] = experiment: Contextual fear conditioning, four-shock, MK-801-induced deficit; type: in vivo, mouse
# How it was run: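 Subjects were wild-type and M4 KO mice, 8–11 weeks old, handled for 3 days and saline-injected 1 day before conditioning. Vehicle (10% Tween 80 in water, IP) or test compound (3–10 mg/kg IP) was given 30 min before saline or MK-801 (0.1–0.3 mg/kg IP). Mice entered the chamber 30 min later for a four-shock conditioning trial. Percent freezing was scored 24 h later, drug-free.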
# wild-type mice [4] = experiment: Rotarod; type: in vivo, mouse; details: 3–30 mg/kg IP, rotarod 20 rpm
# How it was run: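 Mice received vehicle (10% Tween 80 in sterile water IP) or test compound (3–30 mg/kg IP). Sixty minutes later they were placed on the rotarod and latency to fall was measured. One-way ANOVA with Dunnett's test.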
# wild-type mice [5] = type: in vivo, mouse; details: data not shown
# How it was run: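 Wild-type mice received vehicle (10% Tween 80, IP) or test compound (30 mg/kg IP). Thirty minutes later they received saline (IP) or MK-801 (0.3 mg/kg IP).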
# wild-type mice [6] = experiment: Cue-dependent fear conditioning; type: in vivo, mouse; details: 3–30 mg/kg prior to the conditioning session
# wild-type mice [7] = experiment: Modified Irwin neurological test battery; type: in vivo, mouse; details: 10–30 mg/kg
# human M1 receptor = experiment: Calcium mobilization, selectivity; type: cell-based
# How it was run: as §1
# [8] = target: T3, guinea pig adenosine transporter (Cavia porcellus, UniProt H0V4R7); experiment: Cerep panel, displacement of [3H]NTBI binding
# T3 sequence (H0V4R7 1-461): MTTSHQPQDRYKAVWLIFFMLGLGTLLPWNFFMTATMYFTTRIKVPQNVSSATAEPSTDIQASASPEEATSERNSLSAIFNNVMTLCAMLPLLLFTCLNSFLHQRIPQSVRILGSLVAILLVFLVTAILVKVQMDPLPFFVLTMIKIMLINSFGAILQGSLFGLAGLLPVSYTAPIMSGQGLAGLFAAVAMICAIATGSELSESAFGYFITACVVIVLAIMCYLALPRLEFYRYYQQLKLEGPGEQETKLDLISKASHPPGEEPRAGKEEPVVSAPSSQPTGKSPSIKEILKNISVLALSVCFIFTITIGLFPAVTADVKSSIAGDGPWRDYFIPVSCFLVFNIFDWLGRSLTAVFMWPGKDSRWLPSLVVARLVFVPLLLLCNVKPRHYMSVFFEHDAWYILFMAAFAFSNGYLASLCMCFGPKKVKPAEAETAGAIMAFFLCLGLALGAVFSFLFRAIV
smiles,measurement,setting,value
"Cc1nnc2sc(C(=O)NCc3ccc(S(=O)(=O)C(F)(F)F)cc3)c(N)c2c1C [VU0467154, 5-amino-3,4-dimethyl-N-(4-((trifluoromethyl)sulfonyl)benzyl)thieno[2,3-c]pyridazine-6-carboxamide]",%AChmax,human M4,55%
same,potentiation of ACh response (calcium response),human M2 receptor,lack of a calcium response
same,concentration at 1.5 h,"[1]; 3 mg/kg, mean Cbrain, PO 3 mg/kg, at 1.5 h postadministration",750 nM
same,concentration at 1.5 h,"[1]; 3 mg/kg, mean Cbrain,u, PO 3 mg/kg, 1.5 h, in vitro rat fubrain 0.067",50 nM
same,concentration at 1.5 h,"[1]; 10 mg/kg, mean Cbrain, PO 10 mg/kg, at 1.5 h postadministration",1100 nM
same,concentration at 1.5 h,"[1]; 10 mg/kg, mean Cbrain,u, PO 10 mg/kg, 1.5 h, in vitro rat fubrain 0.067",74 nM
same,concentration at 1.5 h,"[1]; 30 mg/kg, mean Cbrain,u, PO 30 mg/kg, 1.5 h, in vitro rat fubrain 0.067",94 nM
same,concentration at 1.5 h,"[1]; 56.6 mg/kg, mean Cbrain,u, PO 56.6 mg/kg, 1.5 h, in vitro rat fubrain 0.067",94 nM
same,mean reversal of AHL,rats; PO 1 mg/kg,21%
same,mean reversal of AHL,rats; PO 3 mg/kg,33%
same,mean reversal of AHL,rats; PO 10 mg/kg,46%
same,mean reversal of AHL,rats; PO 30 mg/kg,53%
same,mean reversal of AHL,rats; PO 56.6 mg/kg,42%
same,turnover in hepatocytes,[2],low turnover
same,efficacy cooperativity factor (log β),rat M4 receptor,0.91
same,efficacy cooperativity factor β,rat M4 receptor,8.17
same,potentiation of ACh response (calcium response),rat M1 receptor,lack of a calcium response
same,potentiation of ACh response (calcium response),human M3 receptor,lack of a calcium response
same,effect on contextual fear conditioning,"wild-type mice [3]; VU0467154 alone, four-shock",had no effect on contextual fear conditioning
same,reversal of MK-801-induced deficits in the acquisition of contextual fear conditioning,wild-type mice [3]; pretreatment 3–10 mg/kg,dose-dependently reversed
same,latency to fall,wild-type mice [4],did not alter the latency to fall
same,serotonin utilization in the NAS and CP,wild-type mice [5],Neither single nor combined administration of VU0467154 with MK-801 altered serotonin utilization
same,acquisition of cue-dependent fear conditioning,wild-type mice [6],enhanced acquisition of cue-dependent fear conditioning
same,autonomic and somatosensory side effects,wild-type mice [7],did not exhibit autonomic and somatosensory side effects
same,potentiation of ACh response (calcium response),human M1 receptor,lack of a calcium response
same,pKi,[8],7.01
